# NPY-Y1 PAM-ag: human NPY-Y1 potentiation or agonism, primary screen | activation, % at 3.6 µM | actives 0.37% (n = 220,000) | NPY-Y1 expressing cells, potentiator/agonist activation | AID 1304; in the data active = activation above about 33%, passing the limit was not always enough;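 also: cells stimulated with NPY at EC10 then isoproterenol at EC100; 0% = low agonist plus stimulus and 100% = saturating agonist plus stimulus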
# NPY2 pot ag: potentiators or agonists of human neuropeptide Y receptor Y2. P49146. activation, % at 3.6 µM. actives 0.45% (n = 220,000). AID 1359. cells expressing NPY-Y2, potentiator/agonist read-out; in the data active = activation above about 27%;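 also: cells stimulated with NPY near EC25 plus isoproterenol at EC100; 0% = vehicle plus submaximal agonist and 100% = vehicle plus saturating agonist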
# NPY-Y1 antag: antagonists of human neuropeptide Y receptor Y1 | P25929 | HEK293-CNG Y1 cells, membrane potential fluorescence; NPY at EC95, then isoproterenol | inhibition, % at 3.6 µM | actives 1% (n = 200,000);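 active = inhibition above the campaign mean inhibition of all tested compounds plus 3 SD, cut at about 20% in these data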;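 also: 0% = DMSO wells given NPY plus isoproterenol and 100% = isoproterenol alone without NPY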
#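 Material: HEK293 cells with Y1 receptor plus CNG channel; times: compound incubation 1 h at room temperature, readout 45 min post-stimulation; signal: fluorescence, membrane potential probe; read-out basis: fluorescence ratio normalized to % inhibition between controls; benchmarks: full-block control isoproterenol-only wells, zero-block control NPY plus isoproterenol wells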
# NPY Y2 blocker: NPY-Y2 (human) receptor antagonism | P49146 | inhibition, % at 2.7 µM | NPY-Y2 expressing cells, antagonist mode | actives 0.99% (n = 140,000); in the data active = inhibition above about 17%;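 also: 0% = vehicle with agonist challenge and 100% = reference antagonist with challenge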
# S1P4 agonist: agonists of human S1P4 receptor. O95977. S1P4-expressing cell line, agonist reporter assay. activation, % at 4.98 µM. actives 0.35% (n = 220,000); in the data active = activation above about 11%;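 also: 0% = DMSO vehicle and 100% = reference agonist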
# Target sequence (O95977 whole entry, looked up): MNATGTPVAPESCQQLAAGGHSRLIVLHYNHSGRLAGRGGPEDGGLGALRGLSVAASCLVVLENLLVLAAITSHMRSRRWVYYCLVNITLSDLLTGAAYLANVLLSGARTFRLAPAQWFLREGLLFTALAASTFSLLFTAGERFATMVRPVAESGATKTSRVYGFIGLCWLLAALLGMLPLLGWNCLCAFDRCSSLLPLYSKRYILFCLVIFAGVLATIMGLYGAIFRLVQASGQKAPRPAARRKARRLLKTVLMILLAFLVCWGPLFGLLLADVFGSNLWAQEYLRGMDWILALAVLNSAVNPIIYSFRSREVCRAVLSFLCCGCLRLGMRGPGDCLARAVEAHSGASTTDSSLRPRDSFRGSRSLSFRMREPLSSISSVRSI
# S1P4 antagonist: human S1P4 receptor antagonism; actives 0.26% (n = 220,000); S1P4-expressing cells, antagonist mode, reporter read-out; inhibition, % at 4.98 µM; O95977; in the data active = inhibition above about 29%;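 also: 0% = wells stimulated with agonist and 100% = vehicle wells without agonist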
# S1P4 agonist cf: human S1P4 agonism, confirmation | S1P4 agonist cell-based reporter assay | activation, % at 4.98 µM | AID 1523 | shares compounds with S1P4 agonist | actives 7% (n = 740); in the data active = activation above about 12%;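 also: 0% = vehicle and 100% = full reference agonist response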
# S1P1 ag: human S1P1 agonism as S1P4 agonist counter-screen. activation, % at 4.98 µM. AID 1563. actives 4% (n = 740). shares compounds with S1P4 agonist. S1P1 agonist cell-based assay, activation; in the data active = activation above about 21%;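 also: 0% = vehicle wells and 100% = reference agonist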
# Starred values were filed as active, the others as inactive; x = no result given. Shown are actives, neighbours in structure and some others; about 2.4% of the full set was active somewhere.
SMILES,NPY-Y1 PAM-ag,NPY2 pot ag,NPY-Y1 antag,NPY Y2 blocker,S1P4 agonist,S1P4 antagonist,S1P4 agonist cf,S1P1 ag
CCc1ccc2oc(C(=O)Nc3ccc(S(N)(=O)=O)cc3)c(C)c2c1,-1.5,-10.5,-0.2,x,-1.1,-7.7,x,x
COCCNC(=O)c1ccc2c(=O)n(Cc3ccco3)c(SCC(=O)NC3CCCC3)nc2c1,12.7,17.4,4.0,-0.7,12.4*,2.0,-2.1,-8.9
O=S(=O)(/N=C(/Nc1ccc(F)cc1F)c1ccccc1)c1ccc(Br)cc1,11.7,12.2,-5.3,-1.1,-2.5,-12.9,x,x
O=C(CC(NS(=O)(=O)c1ccc(Cl)cc1)c1ccco1)N1CCc2ccccc21 (configuration not stated),-5.4,-7.9,-0.7,0.1,-0.6,-15.8,x,x
O=C(CN1CCN(c2ccccc2O)CC1)Nc1ccc2c(c1)CCC2,-30.6,4.6,7.4,3.3,13.4*,-3.1,-1.5,0.0
O=C(N/N=C/c1cc([N+](=O)[O-])ccc1O)c1cc(-c2ccccc2)nc2ccccc12,-3.1,9.7,3.1,3.0,0.8,-9.3,x,x
COC(=O)c1ccc2c(c1)C(=O)/C(=C/c1ccc(C)cc1)O2,0.9,16.1,0.3,1.1,12.7*,-23.0,-0.5,-1.8
Cc1ccc(NC(=O)Cn2nc(C)c([N+](=O)[O-])c2C)cc1Cl,-4.2,8.8,-6.3,x,2.6,-4.6,x,x
COc1ccc(C2NCCO2)cc1OC (configuration not stated),10.0,0.6,-0.1,4.2,2.1,-12.6,x,x
Cc1ccc2nc3c(cc(C#N)c(=O)n3-c3nccs3)c(=O)n2c1,9.7,9.5,0.3,1.7,31.4*,-40.1,14.5*,23.6*
O=C(Cc1ncc(C(F)(F)F)cc1Cl)NCCc1ccccn1,-0.6,3.6,-2.5,x,13.0*,6.1,-0.8,5.0
Oc1ccc(-n2cnnn2)cc1,6.8,-2.1,3.6,4.9,30.4*,5.5,-1.7,-9.3
Cc1nnc2ccc(-c3ccc(NC(=O)c4cccnc4Cl)cc3)nn12,16.7,9.4,-3.8,x,0.5,7.4,x,x
Cc1ccc(OCCOc2ccc(Cl)cc2Cl)c([N+](=O)[O-])n1,-3.3,9.0,4.8,6.2,102.3*,-33.5,79.6*,2.4
CC(C)CNC(=O)c1oc2ccccc2c1COc1ccccc1,-28.9,-6.2,15.4,3.0,1.8,14.9,x,x
Cc1ccccc1S(=O)(=O)/N=C(/Nc1c(C)n(C)n(-c2ccccc2)c1=O)c1ccccc1,4.3,-2.8,12.6,x,-0.6,-13.3,x,x
CCCOC(=O)CSc1nnc(-c2ccccc2Cl)o1,-15.3,-7.7,9.7,2.7,1.9,7.0,x,x
COc1ccc([N+](=O)[O-])cc1NC(=O)Cc1ccc(C)cc1,-15.7,4.3,6.6,0.0,-1.7,-1.0,x,x
COc1ccc(C2NC(=O)C(C#N)=C(S)N2c2cccc(C)c2)cc1OC (configuration not stated),0.4,-10.8,9.9,x,15.3*,-11.9,-1.6,2.8
NCCNc1cc(N2CCCC2)ccc1[N+](=O)[O-],15.6,6.3,6.3,x,-1.0,-13.3,x,x
O=C(Nc1ccccc1)c1ccc(S(=O)(=O)NCc2ccco2)cc1,-3.9,8.2,-2.1,2.3,-0.9,-8.9,x,x
Cc1c(N/C(=N/S(=O)(=O)c2ccc(F)cc2)c2ccccc2)c(=O)n(-c2ccccc2)n1C,4.9,0.0,1.9,x,13.8*,-5.2,-3.1,-14.2
CCc1nc(N)c(C#N)c(-c2cccc3ccccc23)c1C,10.6,6.2,4.1,4.2,16.3*,-3.2,-1.5,-3.4
CC(=O)Nc1nn(C)c2nc(C)cc(C)c12,-7.9,-11.0,4.9,x,27.7*,1.9,-2.4,0.3
O=C(O)Cn1c(SCCOc2ccccc2)nc2ccccc21,11.3,-0.8,2.9,1.1,59.4*,-8.0,-0.6,-0.6
SMILES,NPY-Y1 PAM-ag,NPY2 pot ag,NPY-Y1 antag,NPY Y2 blocker,S1P4 agonist,S1P4 antagonist,S1P4 agonist cf,S1P1 ag
COc1ccc(-c2cc(C(=O)O)c3c(C)nn(-c4ccccn4)c3n2)cc1,6.5,-5.5,-0.8,2.2,-1.8,4.3,x,x
O=C(Nc1ccccc1-c1ccccc1)C1CCCCC1,-8.9,-12.6,3.5,4.8,12.1*,4.3,-2.3,-2.6
Cc1cc(C(=O)CSc2nc3ccccc3c(=O)[nH]2)c(C)n1CC1CCCO1 (configuration not stated),-9.5,7.8,0.5,x,52.7*,-7.6,-0.1,7.6
CC(/C=N/N1CCN(c2ccccn2)CC1)=C\c1ccccc1,21.4,-0.9,4.8,2.4,11.3*,-1.2,-0.1,1.6
CSc1ncccc1C(=O)OCC(=O)Nc1ccc(S(=O)(=O)N2CCCC2)cc1,7.3,-0.5,-3.5,-0.6,58.2*,-15.3,-2.3,2.2
Cc1c(CN(C)C)c2c(n1C)C(=O)c1ccc(Br)cc1-2,12.8,-2.7,0.7,1.4,-2.6,0.7,x,x
CC1C2=C(CC(C)(C)CC2=O)NC2=C1C(=O)CC(C)(C)C2,6.2,4.3,0.8,x,17.7*,-4.5,7.5,7.6
COc1ccc(C2CC(c3cccs3)n3nc(N)nc3N2)cc1 (configuration not stated),23.7,-4.6,3.2,2.5,0.0,-1.1,x,x
Cc1[nH]c(=O)[nH]c(=O)c1S(=O)(=O)Nc1ccc(Oc2ccccc2)cc1,-3.4,-5.2,-0.3,2.3,1.3,-23.7,x,x
Cc1ccc(C(=O)/C=C2/NC(=O)CS2)cc1,15.7,19.2,-4.1,-2.5,19.9*,-1.4,-2.0,-3.4
N=c1c2c(-c3ccccc3)c(-c3ccccc3)n(Cc3ccco3)c2ncn1CCCO,-46.6,-46.0,x,x,-2.7,7.1,x,x
COc1ccccc1NC(=O)c1cc2ccc(O)cc2o/c1=N\O,8.2,14.0,-0.3,-2.0,2.1,-3.3,x,x
COC(=O)[C@@]1(Cc2ccc(F)cc2)[C@H]2c3cc(C(=O)N4CCCC4)n(CCc4ccc(O)c(O)c4)c3C[C@H]2CN1C(=O)c1ccccc1,-8.0,-2.5,-10.5,-2.7,-1.2,0.0,x,x
CCC(=O)N/C(N)=N/c1nc(C)c2cc(C)c(C)cc2n1,-0.1,-4.5,x,x,11.6*,-8.2,-1.4,-6.4
Cc1cc(C(=O)N/N=C/c2cc([N+](=O)[O-])ccc2O)c2ccccc2n1,0.8,8.6,7.6,3.7,22.2*,-10.4,-1.7,-1.3
O=C(O/N=C1\CCS(=O)(=O)c2sccc21)c1c(F)cccc1F,-4.3,-21.9,-1.4,x,33.0*,-10.5,-1.2,-3.8
COc1ccccc1OCC(=O)NCc1nc(-c2ccccc2)no1,-24.3,-15.8,9.9,x,76.5*,-9.5,-0.5,1.1
CC(C)NC(=O)C1COc2ccccc2O1 (configuration not stated),12.0,-5.8,-0.4,x,63.9*,-11.8,-2.0,-1.7
Cc1cc(C(=O)NN)n[nH]1,-11.1,2.0,x,x,1.3,-1.1,x,x
